Source: PubChem BioAssay
The entries come from a sample that favours hits as a whole.
T cruzi growth-1 = T. cruzi proliferation inhibition; T. cruzi beta-gal in NIH3T3, GalScreen luminescence, 90 h; inhibition, % at 8.34 µM; 5.9% of 77,000 active;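 active means mean inhibition above about 93%, with at least 55% of replicates each passing it, limit read from the data, passing the limit was not always enough; inconclusive means only one of those two conditions holds; inactive means neither condition holds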
IDH1 R132H inh = blocks human IDH1 R132H reductase activity. diaphorase/resazurin fluorescence, 60 min. 0.18% of 70,000 active. inhibition, % at 10 µM. O75874; in the data active means inhibition above about 34%; inconclusive means no clear call, values can overlap the other calls; inactive means below about 11%
Target sequence (O75874 whole entry R132H): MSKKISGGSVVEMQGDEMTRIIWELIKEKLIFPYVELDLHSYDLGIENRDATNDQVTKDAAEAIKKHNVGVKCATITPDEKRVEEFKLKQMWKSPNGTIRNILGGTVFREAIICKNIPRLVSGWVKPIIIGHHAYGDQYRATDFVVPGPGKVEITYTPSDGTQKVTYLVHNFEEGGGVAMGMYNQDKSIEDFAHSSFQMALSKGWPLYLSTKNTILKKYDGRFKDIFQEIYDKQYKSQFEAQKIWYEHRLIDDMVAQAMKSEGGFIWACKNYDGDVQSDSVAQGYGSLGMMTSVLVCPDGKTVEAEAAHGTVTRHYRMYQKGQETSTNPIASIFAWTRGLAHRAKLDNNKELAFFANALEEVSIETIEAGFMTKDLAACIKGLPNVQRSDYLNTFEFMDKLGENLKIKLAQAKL
KDM4C inh = inhibitors of human demethylase GASC-1 KDM4C; 0.15% of 96,000 active; Q9H3R0; inhibition, % at 12.5 µM; GST-KDM4C 2-372, H3K9me3 peptide, LANCE TR-FRET;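 active means mean replicate inhibition above about 25%, with at least 55% of replicates also reaching it, limit read from the data, passing the limit was not always enough; inconclusive means only one of those two conditions met; inactive means neither condition met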
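System: N-terminal GST-fused human GASC-1 (KDM4C) fragment, residues 2-372 / Amount: 10 nM GST-KDM4C in enzyme reaction / Also added: H3K9me3 peptide with Fe(II)/2OG / Times: 30 min demethylation and 1 h detection at room temperature / Signal: LANCE TR-FRET / Read-out basis: Fall in 671/618 emission ratio as inhibition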
T cruzi growth-2 = Trypanosoma cruzi proliferation inhibition; shares compounds with T cruzi growth-1; T. cruzi beta-gal in NIH3T3, GalScreen luminescence, 90 h; inhibition, % at 8.35 µM; 72% of 5,600 active;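 active means mean replicate inhibition above about 95% and at least 55% of replicates individually reaching it, limit read from the data; inconclusive means only one of the two criteria is met; inactive means neither criterion is met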
T cruzi growth-3 = Trypanosoma cruzi proliferation inhibition; 21% of 5,600 active; shares compounds with T cruzi growth-1; T. cruzi beta-gal in NIH3T3, GalScreen luminescence, 90 h; AID 651740; inhibition, % at 2.09 µM;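 active means mean inhibition above about 95%, with at least 55% of replicates also reaching it, limit read from the data; inconclusive means meets just one of the two conditions; inactive means meets neither condition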
NIH3T3 tox = cytotoxicity in mouse NIH/3T3 fibroblasts; shares compounds with T cruzi growth-1; NIH/3T3 viability, CellTiter-Glo ATP luminescence, 90 h; cytotoxicity (signal decrease), % at 8.35 µM; 14% of 5,600 active; AID 651742;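 active means mean signal decrease across replicates above about 35% based on untreated-well scatter, with enough replicates individually passing, limit read from the data; inconclusive means no rule stated though some were filed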
NIH3T3 tox 2 = kills mouse NIH/3T3 fibroblasts. shares compounds with T cruzi growth-1. NIH/3T3 viability, CellTiter-Glo ATP luminescence, 90 h. inhibition, % at 24.9 µM. 56% of 5,600 active. AID 651744;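 active means mean loss of cell viability signal at or above a set limit, and enough replicates individually reaching it; inconclusive means meets only the mean limit or only the replicate share; inactive means meets neither condition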
Numbers stand for hits; n = inactive; u = inconclusive; x = no result given; ! = not active in a repeat.

SMILES	T cruzi growth-1	IDH1 R132H inh	KDM4C inh	T cruzi growth-2	T cruzi growth-3	NIH3T3 tox	NIH3T3 tox 2
COc1ccccc1NC(=O)c1ccccc1NC(=O)COc1ccccc1C	x	n	x	x	x	x	x
CCc1csc(N2[C@H](CO)[C@@H](c3ccc(-c4cccc(F)c4)cc3)[C@@H]2C#N)n1	n	x	n	x	x	x	x
C[C@H](CO)N1C[C@H](C)[C@H](CN(C)S(=O)(=O)c2cccc(F)c2)Oc2ncc(-c3cccc(C(F)(F)F)c3)cc2C1=O	n	n	n	x	x	x	x
CCCNC(=O)N(C)C[C@H]1Oc2cc(C#Cc3cccc(F)c3)ccc2S(=O)(=O)N([C@@H](C)CO)C[C@@H]1C	116	n	n	112	n	n	66
COc1ccccc1CNC(=O)C[C@H]1C[C@H]2c3cc(NC(=O)Nc4ccccc4F)ccc3O[C@H]2[C@H](CO)O1	n	n	n	x	x	x	x
C[C@H]1CN([C@@H](C)CO)S(=O)(=O)c2ccc(C#Cc3ccc(F)cc3)cc2O[C@@H]1CN(C)C(=O)c1ccccn1	u	x	n	102.0	n	n	51.7
Cc1cccc(-c2ccc([C@@H]3[C@H]4CN(C(=O)c5ccncc5)CCCCN4[C@H]3CO)cc2)c1	n	x	n	x	x	x	x
C[C@H](CO)N1C[C@H](C)[C@@H](CN(C)Cc2cccnc2)Oc2cc(C#CC3CCCC3)ccc2S1(=O)=O	96	x	n	102	109	n	105
O=c1cc(-c2ccc3ccccc3c2)[nH][nH]1	x	n	x	x	x	x	x
N#C[C@H]1[C@H](c2ccc(C#Cc3cccc(F)c3)cc2)[C@@H](CO)N1C(=O)C1CCC1	97	x	n	97	109	n	n
CC(=O)N1CCCCN2[C@H](C1)[C@@H](c1ccc(-c3cccc(C)c3)cc1)[C@@H]2CO	n	x	n	x	x	x	x
Cc1cc(C)c(NC(=O)CSc2nnc(-c3ccncc3)n2C)c([N+](=O)[O-])c1	x	n	x	x	x	x	x
COc1ccc(S(=O)(=O)Nc2ccc3c(c2)C(=O)N([C@H](C)CO)C[C@@H](C)[C@H](CN(C)S(=O)(=O)c2ccc(F)cc2)OCCCC[C@@H](C)O3)cc1	105	n	n	105	n	n	n
C[C@@H]1CN([C@H](C)CO)S(=O)(=O)c2ccc(-c3ccc(C#N)cc3)cc2O[C@H]1CN(C)C(=O)Nc1cc(F)ccc1F	109!	x	n	n	n	81	83
COc1ccc(NC(=O)Nc2ccc3c(c2)C(=O)N([C@@H](C)CO)C[C@@H](C)[C@@H](CN(C)S(=O)(=O)c2ccccc2)OCCCC[C@@H](C)O3)cc1	n	x	n	x	x	x	x
C[C@H]1CCCCO[C@H](CN(C)S(=O)(=O)c2ccc(Cl)cc2)[C@@H](C)CN([C@@H](C)CO)C(=O)c2cc(NS(=O)(=O)c3ccc(F)cc3)ccc2O1	103.3	n	n	u	110.2	n	n
COC(=O)c1c(NC(=O)c2ccc(N(C)S(=O)(=O)c3ccccc3)cc2)sc2c1CCCC2	x	n	x	x	x	x	x
O=C(C[C@@H]1CC[C@@H]2[C@H](COC[C@@H](O)CN2Cc2ccc(Oc3ccccc3)cc2)O1)N1CCOCC1	n	x	n	x	x	x	x
CCCNC(=O)N1[C@H](CO)[C@H](c2ccc(C3=CCCCC3)cc2)[C@@H]1C#N	n	n	n	x	x	x	x
CC(=O)NC[C@H]1[C@@H](c2ccc(-c3cccnc3)cc2)[C@@H](CO)N1C(=O)C1CC1	n	x	n	x	x	x	x
CC(Oc1ccc(-c2ccccc2)cc1)C(=O)Nc1ccccc1[N+](=O)[O-] (configuration not stated)	x	n	x	x	x	x	x
C[C@H](CO)N1C[C@H](C)[C@H](CN(C)C(=O)c2cccc(F)c2)Oc2cc(-c3ccncc3)ccc2S1(=O)=O	108.9	n	n	n	n	n	n
Cc1cc(N2CC(C)CC(C)C2)nc2ccc(NC(=O)CCC(=O)Nc3ccc(F)cc3Cl)cc12 (configuration not stated)	x	n	x	x	x	x	x
COC(=O)CSc1nnc(-c2sc3ccccc3c2Cl)n1-c1ccc(OC)cc1	x	n	x	x	x	x	x
COc1ccc(NC(=O)Nc2ccc3c(c2)CC(=O)N([C@H](C)CO)C[C@H](C)[C@@H](CN(C)Cc2ccc(Oc4ccccc4)cc2)O3)cc1	n	n	n	x	x	x	x
SMILES	T cruzi growth-1	IDH1 R132H inh	KDM4C inh	T cruzi growth-2	T cruzi growth-3	NIH3T3 tox	NIH3T3 tox 2
O=C(CSc1nnc(-c2ccc(Br)cc2)o1)Nc1cc(C(F)(F)F)ccc1Cl	x	n	x	x	x	x	x
C[C@H](CO)N1C[C@H](C)[C@H](CN(C)S(=O)(=O)c2ccc(F)cc2)Oc2ncc(-c3cccc(C(F)(F)F)c3)cc2C1=O	109	n	n	102	n	42	54
COc1ccc(C#Cc2ccc([C@H]3[C@@H](CO)N4CCCCN(C(=O)Nc5ccc(F)cc5)C[C@H]34)cc2)cc1	n	x	n	x	x	x	x
C[C@@H]1CN([C@@H](C)CO)S(=O)(=O)c2ccc(C#CC3CCCCC3)cc2O[C@@H]1CN(C)Cc1cccnc1	102!	x	n	113	n	51	105
CCc1csc(N2[C@H](C#N)[C@H](c3ccc(-c4ccc(F)cc4)cc3)[C@@H]2CO)n1	102.0	x	n	100.6	109.9	n	36.9
C[C@H](CO)N1C[C@H](C)[C@@H](CN(C)C(=O)Nc2ccc(C(F)(F)F)cc2)OCCCC[C@H](C)Oc2ccc(NC(=O)Nc3ccccc3)cc2C1=O	x	x	n	x	x	x	x
CNC(=O)CN(C)S(=O)(=O)c1ccc(OC)c(C)c1	x	n	x	x	x	x	x
C[C@@H]1CN([C@@H](C)CO)C(=O)CCCn2nncc2CO[C@H]1CN(C)Cc1ccc(C(=O)Nc2ccccc2N)cc1	110	x	n	101	107	n	36
C[C@H]1CN([C@@H](C)CO)S(=O)(=O)c2ccc(C#Cc3ccccc3)cc2O[C@H]1CN(C)S(=O)(=O)c1ccccc1F	123	n	n	106	u	n	n
COC(=O)c1cc(OC)c(OC)cc1NC(=O)COc1cc(C)c(Br)c(C)c1	x	n	x	x	x	x	x
C[C@H](CO)N1C[C@H](C)[C@@H](CN(C)Cc2ccccc2)Oc2ccc(NC(=O)NC3CCCCC3)cc2C1=O	n	x	n	x	x	x	x
CN(C)CC(=O)N[C@H]1CC[C@H](CCn2cc(CN(C)C)nn2)O[C@@H]1CO	n	n	n	x	x	x	x
COc1cc(NC(=O)COc2ccc(C)c(C)c2)ccc1NC(=O)c1ccccc1Cl	x	n	x	x	x	x	x
N#C[C@H]1[C@H](c2ccc(C#Cc3ccc(F)cc3)cc2)[C@@H](CO)N1C(=O)C1CCC1	n	x	n	x	x	x	x
Cc1sc(NC(=O)c2ccccc2)c(C(=O)NCc2cccnc2)c1C	x	n	x	x	x	x	x
CCN1[C@@H]2c3ccc(-c4cccc(C(=O)N(C)C)c4)c(=O)n3C[C@@H]2[C@@H](CO)[C@@H]1C(=O)N(C)C	n	x	n	x	x	x	x
C[C@@H]1CCCCO[C@H](CN(C)C(=O)Nc2ccc(C(F)(F)F)cc2)[C@H](C)CN([C@@H](C)CO)C(=O)c2cc(N(C)C)ccc2O1	n	n	n	x	x	x	x
O=C(Nc1ccc(F)cc1)N1CCCCN2[C@H](CO)[C@@H](c3ccc(C#CC4CC4)cc3)[C@@H]2C1	108	x	n	112	n	n	104
CO[C@@H](CN(C)C(=O)Nc1ccc(Cl)cc1)[C@@H](C)CN(Cc1ccccc1Cl)[C@@H](C)CO	109	n	n	102	n	39	54
